Assay results published in paper PMC8966662 (RSC Advances, 2022).
Where two headings read alike, the source gives them in different places.

Legend:
[1] = in vitro bioavailability, dialysis tubing procedure; type: in vitro ADME; details: sum of pepsin (stage 1) and pancreatin (stage 2) bioavailability
Summary of the method: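 Test compound at 1.0 × 10³ μM in DMSO, with porcine pepsin and 2.0 w/v% sodium cholate, sealed in a dialysis bag in 8.5 × 10⁻¹ N HCl, shaking at 37 ± 0.5 °C for 2 h. Porcine pancreatin in NaHCO3, amylase and esterase then added; bag in pH 7.0 phosphate buffer, 37 °C, 4 h. Outer liquid sampled after each stage and quantified by UV-Vis against pH 1.0/7.0 calibration curves as % unchanged compound recovered; triplicate.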

[2] = test system: strain TA 98; details: cited from earlier work
[3] = 2,2-diphenyl-1-picrylhydrazyl; type: biochemical; details: result in words
Summary of the method: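 DPPH· freshly prepared at 50 μM in methanol; test compound stocks in DMSO. Sample mixed with DPPH· solution, kept 30 min in the dark, absorbance read at 517 nm by UV-Vis. %RSA calculated against DMSO vehicle control across a series of sample concentrations. IC50 taken from %RSA plots.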

[4] = ref 13 (Grande et al.); cited from earlier work

Structure (SMILES)	total in vitro bioavailability [1]	further results
O=c1c(O)c(-c2ccc(O)c(O)c2)oc2cc(O)cc(O)c12 [Compound 1S0, quercetin]		total in vitro bioavailability [4]: 10.7 ± 1.3%
O=c1c(O)c(-c2ccc(O)cc2)oc2cc(O)cc(O)c12 [Compound 4S0, kaempferol, reference compound]	15.40%	
O=c1cc(-c2ccc(O)cc2)oc2cc(O)cc(O)c12 [Compound 2S0, apigenin, reference compound]	16.59%	DPPH free radical scavenging activity (%RSA) [3]: very low
O=c1cc(-c2ccc(O)c(O)c2)oc2cc(O)cc(O)c12 [Compound 5S0, luteolin, reference compound]	19.29%	

Further lines, with some results ahead:

total in vitro bioavailability [1]	Structure (SMILES)	further results
34.81 ± 0.85%	NC(=O)COc1ccc2c(=O)c(OCC(N)=O)c(-c3ccc(OCC(N)=O)c(OCC(N)=O)c3)oc2c1 [Compound 3S3, 2,2′-((4-(3,7-bis(2-amino-2-oxoethoxy)-4-oxo-4H-chromen-2-yl)-1,2-phenylene)bis(oxy))diacetamide]	
21.34 ± 0.50%	NC(=O)COc1ccc(-c2oc3cc(OCC(N)=O)cc(OCC(N)=O)c3c(=O)c2OCC(N)=O)cc1 [Compound 4S3, 2,2′,2′′-((2-(4-(2-amino-2-oxoethoxy)phenyl)-4-oxo-4H-chromene-3,5,7-triyl)tris(oxy))triacetamide]	
34.87 ± 0.87%	NC(=O)COc1cc(OCC(N)=O)c2c(=O)cc(-c3ccc(OCC(N)=O)c(OCC(N)=O)c3)oc2c1 [Compound 5S3, 2,2′-((4-(5,7-bis(2-amino-2-oxoethoxy)-4-oxo-4H-chromen-2-yl)-1,2-phenylene)bis(oxy))diacetamide]	
20.70 ± 0.29%	NC(=O)COc1cc(OCC(N)=O)c2c(=O)c(OCC(N)=O)c(-c3ccc(OCC(N)=O)c(OCC(N)=O)c3)oc2c1 [Compound 1S3, 2,2′,2′′-((2-(3,4-bis(2-amino-2-oxoethoxy)phenyl)-4-oxo-4H-chromene-3,5,7-triyl)tris(oxy))triacetamide]	toxicity in mutagenicity study [2]: nontoxic
22.20 ± 0.82%	NC(=O)COc1ccc(-c2cc(=O)c3c(OCC(N)=O)cc(OCC(N)=O)cc3o2)cc1 [Compound 2S3, 2,2′-((2-(4-(2-amino-2-oxoethoxy)phenyl)-4-oxo-4H-chromene-5,7-diyl)bis(oxy))diacetamide]	toxicity in mutagenicity study [2]: nontoxic; mutagenic activity ([2]; strain TA 98): did not show any mutagenic activity; DPPH free radical scavenging activity (%RSA) [3]: very low
16.19%	O=c1c(O)c(-c2ccc(O)c(O)c2)oc2cc(O)ccc12 [Compound 3S0, Fisetin, reference compound]	
